Data as given in ChEMBL document CHEMBL4819082, “Ximaoglaucumins A - F, new cembranoids with anti-inflammatory activities from the South China Sea soft coral Sarcophyton glaucum” (Bioorg Med Chem, 2021).

How the values were obtained:
BV-2 [1] = experiment: Antiinflammatory activity against mouse BV2 cells assessed as reduction in LPS-induced NO production at 10 uM incubated for 2 hrs followed by LPS stimulation and measured after 24 hrs by Griess reagent based assay relative to control; assay type: functional; settings: BV-2, 26 h
How it was run: (§1)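 BV-2 cells were seeded at 2.0×10^5 cells/mL in DMEM high-glucose with 10% FBS and grown 24 h at 37 °C, 5% CO₂. They were pretreated with compound for 2 h, then exposed to LPS at 100 ng/mL for 24 h. Medium was mixed 1:1 with Griess buffer for 15 min at room temperature and read at 540 nm. Nitrite came from a sodium nitrite standard curve and was normalized to the LPS-group mean (100%).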

[2] = Cytotoxicity against mouse BV2 cells assessed as cell viability at 10 uM measured after 24 hrs by MTT assay; assay type: cell-based, BV-2; settings: read-out: Activity
How it was run: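 BV-2 cells were seeded at 1.25×10^4 cells/mL and grown 24 h at 37 °C, 5% CO₂. They were then exposed to compound for 24 h, with 0.5 mg/mL MTT added for the final 3 h. Absorbance was read at 490 nm, and viability was normalized to the untreated control mean (100%).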

BV-2 [3] = experiment: Antiinflammatory activity against mouse BV2 cells assessed as reduction in LPS-induced IL-1beta mRNA expression incubated for 2 hrs followed by LPS stimulation and measured after 6 hrs by qRT-PCR analysis; assay type: functional, cell-based; settings: time 8.0 hrs
How it was run: (§2)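 BV-2 microglia were seeded at 1 × 10⁵ cells/mL, pretreated with compound for 2 h, then given LPS at 100 ng/mL for 6 h. Total RNA was extracted with Trizol and reverse-transcribed to cDNA, and IL-1β or IL-6 transcripts were quantified.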

BV-2 [4] = experiment: Antiinflammatory activity against mouse BV2 cells assessed as reduction in LPS-induced IL-6 mRNA expression incubated for 2 hrs followed by LPS stimulation and measured after 6 hrs by qRT-PCR analysis; assay type: functional, cell-based; settings: time 8.0 hrs; how it was run: as §2
BV-2 [5] = experiment: Antiinflammatory activity against mouse BV2 cells assessed as reduction in LPS-induced NO production at 20 uM incubated for 2 hrs followed by LPS stimulation and measured after 24 hrs by Griess reagent based assay relative to control; assay type: functional; settings: BV-2, 26 h; how it was run: as §1

Q: What does the source list for CC(=O)OC/C1=C\CC/C(C)=C/CC/C(C)=C/C=C(/C(C)C)[C@@H](O)C1?
A: NO production (% of LPS) at 10 µM (BV-2 [1]): 71.3%; viability at 24 h, 10 µM [2]: 111%

Q: Which results are given for C/C1=C\CC[C@](C)(O)/C=C/[C@H](C(C)C)CC/C(C)=C/CC1?
A: NO production (% of LPS) at 10 µM (BV-2 [1]): 76.5%; viability at 24 h, 10 µM [2]: 106%

Q: What does the source list for C=C1CC/C=C(\C)C[C@H](O)/C(C(C)C)=C\C=C(/C)CC[C@H]1O?
A: NO production (% of LPS) at 10 µM (BV-2 [1]): 84.6%; viability at 24 h, 10 µM [2]: 102%

Q: For C=C1CC/C=C(\C)C[C@H](OC(C)=O)/C(C(C)C)=C\C=C(/C)CC[C@H]1O, which NO production (% of LPS) at 10 µM (BV-2 [1]) is on record?
A: 74.5%

Q: And the viability at 24 h, 10 µM [2]?
A: 108%

Q: For C/C1=C\CC/C(C)=C/C=C(/C(C)C)[C@@H](O)C[C@@](C)(OO)/C=C/C1, which NO production (% of LPS) at 10 µM (BV-2 [1]) is on record?
A: 85.3%

Q: And the viability at 24 h, 10 µM [2]?
A: 104%

Q: With CC(=O)OC/C1=C\CC/C(C)=C/CC[C@](C)(O)[C@H]2C=C(C(C)C)[C@H](C1)O2 as the molecule, how does the NO production (% of LPS) at 10 µM (BV-2 [1]) read?
A: 92.7%

Q: And the viability at 24 h, 10 µM [2]?
A: 102%

Q: For C/C1=C/C=C(/C(C)C)[C@@H](O)C/C(C)=C/CC/C(C)=C/CC1, which NO production (% of LPS) at 10 µM (BV-2 [1]) is on record?
A: 88.8%

Q: And the viability at 24 h, 10 µM [2]?
A: 103%

Q: What does the source list for C/C1=C\C=C(\C(C)C)[C@@H](O)C[C@]2(C)O[C@H]2CC/C(C)=C/CC1?
A: NO production (% of LPS) at 10 µM (BV-2 [1]): 77.9%; viability at 24 h, 10 µM [2]: 101%

Q: What does the source list for C/C1=C\C=C(\C(C)C)[C@@H](O)[C@H](O)/C(C)=C/CC/C(C)=C/CC1?
A: inhibition (BV-2 [3]): Dose-Dependent Effect; NO production (% of LPS) at 10 µM (BV-2 [1]): 68.7%; inhibition (BV-2 [4]): Dose-Dependent Effect; viability at 24 h, 10 µM [2]: 101%

Q: Which results are given for C/C1=C\[C@H]2O[C@](C)(CC[C@H]2C(C)C)[C@@H](O)CC/C(C)=C/CC1?
A: NO production (% of LPS) at 10 µM (BV-2 [1]): 87.2%; viability at 24 h, 10 µM [2]: 99.9%

Q: For Oc1ccc(/C=C/c2cc(O)cc(O)c2)cc1 [RESVERATROL], which NO production (% of LPS) at 20 µM (BV-2 [5]) is on record?
A: 74.3%

Q: With C=C1C[C@H](O)/C(C(C)C)=C\C=C(/C)CC/C=C(\C)CC[C@@H]1OO as the molecule, how does the NO production (% of LPS) at 10 µM (BV-2 [1]) read?
A: 74.2%

Q: And the viability at 24 h, 10 µM [2]?
A: 103%

Q: With CC(=O)O[C@H]1C/C(C)=C/CCC(C)(O)/C=C/C/C(C)=C/C=C\1C(C)C (stereo partly specified) as the molecule, how does the NO production (% of LPS) at 10 µM (BV-2 [1]) read?
A: 74.4%

Q: What about the viability at 24 h, 10 µM [2] of the same molecule?
A: 97.2%

Q: What does the source list for C/C1=C\C=C(\C(C)C)CC/C(C)=C/CCC(C)(O)/C=C/C1 (stereo unspecified)?
A: NO production (% of LPS) at 10 µM (BV-2 [1]): 80.2%; viability at 24 h, 10 µM [2]: 101%

Q: For C/C1=C\C=C(\C(C)C)CC/C(C)=C/CC/C(C)=C/CC1, which NO production (% of LPS) at 10 µM (BV-2 [1]) is on record?
A: 85.5%

Q: What about the viability at 24 h, 10 µM [2] of the same molecule?
A: 100%

Q: Which results are given for C=C1C[C@H](O)/C(C(C)C)=C\C=C(/C)CC/C=C(\C)CC[C@H]1O?
A: NO production (% of LPS) at 10 µM (BV-2 [1]): 75.9%; viability at 24 h, 10 µM [2]: 96%

Q: With C/C1=C\CC/C(C)=C/C=C(/C(C)C)[C@@H](O)C[C@](C)(O)/C=C/C1 as the molecule, how does the NO production (% of LPS) at 10 µM (BV-2 [1]) read?
A: 79.5%

Q: What about the viability at 24 h, 10 µM [2] of the same molecule?
A: 95.2%

Q: Which results are given for C/C1=C\C=C(\C(C)C)[C@@H](O)C/C(C)=C/CC/C(C)=C/CC1?
A: inhibition (BV-2 [3]): Dose-Dependent Effect; NO production (% of LPS) at 10 µM (BV-2 [1]): 67.8%; inhibition (BV-2 [4]): Dose-Dependent Effect; viability at 24 h, 10 µM [2]: 106%

Q: For C/C1=C\CC[C@](C)(O)[C@H]2C=C(C(C)C)[C@H](C/C(C)=C/CC1)O2, which NO production (% of LPS) at 10 µM (BV-2 [1]) is on record?
A: 82%

Q: What about the viability at 24 h, 10 µM [2] of the same molecule?
A: 99.2%
